Compound activity as filed in PubChem BioAssay.
This is a sample that favours compounds with a hit; in the whole collection about 3.9% have one here.
CHOP UPR activ = apoptotic UPR (CHOP) activation. actives 0.34% (n = 330,000). CHO-CHOP luciferase reporter, luminescence; percent of tunicamycin response over DMSO baseline. activation, % at 10 µM;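 active means at 10 µM dose, activation of 40% or more, normalized to positive control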;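 further: 100% = tunicamycin at 10 µg/mL and 0% = DMSO alone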
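Evaluation: % reporter activation, DMSO baseline versus tunicamycin full activation; System: CHO-CHOP luciferase reporter cell line; Input: 500 cells/well; Incubation: 6 h compound treatment, 37 °C; Measured by: Steady-Glo luciferase luminescence; Dosing: one dose, 10 µM in 0.5% DMSO; Buffer or medium: F12 medium, 10% FBS; Benchmarks: positive tunicamycin 10 µg/mL, negative DMSO alone.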
tim23-1 inh = growth inhibitors of tim23-1 mutant yeast | S. cerevisiae tim23-1 growth, BacTiter-Glo luminescence, 24 h | inhibition, % at 20 µM | actives 1.3% (n = 330,000) | AID 463212;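 active means growth inhibition of the mutant yeast at or above 50%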;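 further: temperature-sensitive mutant grown at 25 °C; plate controls were DMSO-treated mutant yeast for no effect and medium wells lacking yeast for full effect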
tim10-1 inh = inhibits growth of tim10-1 mutant yeast; actives 2.2% (n = 330,000); inhibition, % at 20 µM; AID 463190; S. cerevisiae tim10-1 ts strain growth, BacTiter-Glo, 24 h;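 active means inhibition of at least 40%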;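 further: mutant grown at 25 °C; 0% = DMSO wells with yeast and 100% = wells holding no yeast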
XBP1 UPR activ = activators of adaptive arm of unfolded protein response (XBP1). AID 463104. activation, % at 20 µM. actives 0.33% (n = 330,000). CHO-XBP1 luciferase reporter, IRE1-XBP1 UPR activation, luminescence; percent of tunicamycin response, DMSO as zero;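 active means versus positive control, 20 µM dose yields 30% or more activation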;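 further: 100% = tunicamycin at 10 µg/mL and 0% = DMSO only wells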
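Material: CHO-XBP1 cells stably carrying IRE1-XBP1-driven luciferase reporter | Medium: F12 with 10% serum | Compound dosing: 20 µM single concentration, DMSO 1% | Incubation: Overnight seeding at 37 °C, 6 h compound treatment at 37 °C | Detection: Steady-Glo luminescence read | Read-out basis: % activation of reporter signal versus tunicamycin and DMSO controls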
TIM10 inh = inhibits growth of TIM10 yeast strain. actives 1.4% (n = 330,000). inhibition, % at 10 µM. S. cerevisiae TIM10 strain growth, BacTiter-Glo luminescence, 24 h;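 active means inhibition of 40% or more at the single tested concentration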;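 further: wild-type TIM10 isogenic control strain grown at permissive 25 °C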
tim10-1 conf = tim10-1 yeast growth inhibition, confirmed; shares compounds with tim10-1 inh; S. cerevisiae tim10-1 ts strain growth, BacTiter-Glo, 24 h; inhibition, % at 20 µM; actives 56% (n = 7,400);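 active means inhibition of yeast growth at or above a set limit in either of two repeat tests at 20 µM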;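 further: tim10-1 mutant grown at permissive 25 °C to find synthetic lethal compounds; 0% = DMSO yeast wells and 100% = medium wells without yeast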
TIM10 conf = TIM10 yeast growth inhibition, confirmed | S. cerevisiae tim10 strain growth, BacTiter-Glo luminescence, 24 h | shares compounds with TIM10 inh | actives 63% (n = 4,600) | inhibition, % at 10 µM;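 active means inhibition of yeast growth at or above a set limit in either of two replicates at 10 µM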;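 further: this counterscreen used the strain with wild-type TIM10; 0% = yeast with DMSO and 100% = medium wells lacking yeast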
tim23-1 confirm = confirmation of tim23-1 mutant yeast growth inhibitors; shares compounds with tim23-1 inh; S. cerevisiae tim23-1 growth, BacTiter-Glo luminescence, 24 h; inhibition, % at 20 µM; actives 83% (n = 4,400); AID 463218;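 active means inhibition above about 39% in either of two replicate wells at 20 µM, limit read from the data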;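 further: temperature-sensitive tim23-1 mutant grown at 25 °C; 0% = DMSO wells with yeast and 100% = medium wells without yeast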
The depositor's hits bear a star; / = not tested or not shown.

SMILES	CHOP UPR activ	tim23-1 inh	tim10-1 inh	XBP1 UPR activ	TIM10 inh	tim10-1 conf	TIM10 conf	tim23-1 confirm
CCc1nnc(SCC(=O)Nc2ccc3ccccc3c2)n1N	1	-15	-11	-3	-2	/	/	/
CCN1C(=O)/C(=C\c2nc3ccccc3c(=O)n2CC)c2ccccc21	0	56*	55*	4	47*	44*	33*	57*
Cc1cccc(/C(N)=N/OC(=O)c2ccco2)c1	5	59*	42*	-2	26	32*	/	43*
O=S(=O)(c1ccccc1)c1ncc(C(F)(F)F)cc1Cl	19	53*	46*	-4	23	22	/	51*
Cc1ccc(-c2cc(-c3ccc(F)cc3)n[nH]2)c(O)c1	7	61*	41*	-2	23	46*	/	51*
CCOC(=O)Oc1ccc2c(=O)c(Oc3cccc(C)c3)coc2c1	3	55*	56*	0	41*	48*	41*	59*
O=C1C(SCCO)=C(SCCO)C(=O)c2ccccc21	-12	80*	86*	-7	52*	93*	38*	75*
N/C(=N\OC(=O)c1ccco1)c1ccccc1	3	21	14	5	9	/	/	/
O=C(COc1ccccc1)N1CCN(c2ncccn2)CC1	0	3	-9	-3	-4	/	/	/
Cc1ccc2nc(/C(C#N)=C/c3ccc(-c4ccccc4C(=O)O)o3)[nH]c2c1	2	14	9	-8	2	/	/	/
COc1ccccc1C/C(N)=N/OC(=O)COc1cc(C)cc(C)c1C	1	78*	65*	-1	73*	70*	68*	81*
COc1ccc(Br)cc1CN1CCCCCC1	0	-9	-12	-1	-3	/	/	/
NC(=O)c1cc(Br)cc2c3c([nH]c12)CCCC3	-3	76*	69*	3	56*	58*	-8	62*
COc1ccc([C@H]2Oc3cc(O)cc(O)c3C(=O)C2[C@@H]2C(=O)c3c(O)cc(O)cc3O[C@@H]2c2ccc(OC)cc2)cc1 (stereo partly drawn)	2	60*	49*	3	15	46*	/	49*
O=C(NC(=S)NC1CCCCC1)c1ccccc1[N+](=O)[O-]	3	63*	45*	4	21	26	/	48*
CN(C)CCCN(C(=O)c1ccc(S(=O)(=O)N2CCCC2)cc1)c1nc2ccc(Br)cc2s1	4	-13	16	15	8	/	/	/
O=C1NCCOC(=O)[C@H](Cc2ccc(F)cc2)C/C=C\C[C@@H]1CC(=O)N(CCO)Cc1ccccc1	1	0	-8	-4	4	/	/	/
COc1ccc(C(=O)/C=C/c2ccc(OC)cc2OC)c(O)c1	5	11	2	-1	2	/	/	/
COc1cccc(N=Cc2nc(-c3ccccc3)oc2OC(C)=O)c1	3	74*	64*	4	44*	51*	34*	70*
N#C/C(=C/c1ccc(F)cc1)S(=O)(=O)c1ccccc1	0	17	18	-3	3	/	/	/
COc1ccccc1C/C(N)=N/OC(=O)COc1cccc(C)c1C	4	70*	63*	-1	53*	68*	46*	62*
O=[N+]([O-])c1ccc2[nH]c3c(c2c1)CCCC3	-1	66*	65*	1	40	57*	/	66*
N#C/C(=C\c1c(F)cccc1Cl)C(=O)NC1CC1	6	85*	74*	-4	61*	61*	66*	81*
Cc1ccccc1C(=O)O/N=C(\N)Cc1cccs1	5	77*	67*	3	90*	70*	69*	80*
CC1=NN(c2ccc(Cl)cc2)C(=O)C1C(c1cccc(O)c1)c1c(C)[nH]n(-c2ccc(Cl)cc2)c1=O (stereo not drawn)	0	57*	48*	-2	37	29	/	51*
SMILES	CHOP UPR activ	tim23-1 inh	tim10-1 inh	XBP1 UPR activ	TIM10 inh	tim10-1 conf	TIM10 conf	tim23-1 confirm
N#Cc1cc([N+](=O)[O-])ccc1NC(=O)CSc1n[nH]c(=O)[nH]c1=O	0	-3	-11	-2	2	/	/	/
Cc1csc(NC(=O)c2cc3c(s2)CCCCC3)n1	-4	57*	46*	-8	42*	39*	37*	49*
Cc1ccc(NC(=S)NCCSc2ccc(Cl)cc2)c(C)c1	0	24	31	-3	-8	/	/	/
N/C(=N\OC(=O)c1ccc(Cl)cc1Cl)c1ccccn1	-11	76*	41*	-6	72*	25	75*	70*
COc1ccc(NC(=O)CN2C(=O)NC(C)(c3ccccc3)C2=O)cc1Cl (stereo not drawn)	3	11	-4	-1	5	/	/	/
O=C(COc1ccc(Cl)cc1)OCC(=O)c1ccc[nH]1	-2	3	3	5	-3	/	/	/
C[C@@H](C(=O)OCC(=O)c1ccccc1)N1C(=O)C2CCCCC2C1=O (stereo partly drawn)	2	11	2	-3	-2	/	/	/
O=S1(=O)CCOC(CO)CN1Cc1ccc(Cl)c(Cl)c1 (stereo not drawn)	1	34	-6	1	-3	/	/	/
CN(CC(=O)Nc1ccc(Cl)c(C(F)(F)F)c1)C(=O)CCCNC(=O)c1ccc(Cl)cc1	4	22	4	-2	6	/	/	/
CCOc1ccc(C(=O)NCC2CCN(CC3CCCCC3)CC2)cc1	3	-10	-16	1	-8	/	/	/
CC(C)(C)c1cc(-c2nc(N)nc(N)n2)cc(C(C)(C)C)c1	1	64*	51*	-2	42*	49*	-11	61*
CCN(CC)CCN(C(=O)C1=COCCO1)c1nc2c(OC)ccc(OC)c2s1	-2	9	10	-1	18	/	/	/
Cc1ccc(/C(N)=N/OC(=O)C23CC4CC(CC(C4)C2)C3)cc1	4	80*	58*	7	85*	42*	86*	67*
O=C(C1CC=CCC1)N1CCN(S(=O)(=O)c2ccc(F)cc2)CC1 (stereo not drawn)	0	5	11	-1	13	/	/	/
CN1C(=O)/C(=C\c2cc(N=Nc3ccccc3)ccc2O)SC1=S	-3	62*	42*	-4	40	24	/	67*
COc1ccc(CNC(=O)COC(=O)[C@H](Cc2ccccc2)NC(=O)c2cccs2)cc1	2	3	-4	0	4	/	/	/
CSCC[C@H](NC(=O)C1CCN(S(=O)(=O)c2ccccc2)CC1)C(=O)NC1CC1	0	13	18	-4	7	/	/	/
